As usually defined, the MIC is the least concentration at which growth counts as inhibited. High values mean a need for much substance, low ones inhibition by little substance.

In brackets after ≈: the same amount, converted by molar mass.

The test system of assay [1] is Candida albicans. Put plainly: Antifungal activity against Candida albicans ATCC 90028 after 48 to 96 hrs by broth microdilution method. Type of assay: functional. The method in brief:
(§1)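 Broth microdilution followed NCCLS with slight modification, giving MIC. Compounds were dissolved in DMSO as a 12.8 mg/mL stock and diluted in RPMI-1640, with final solvent below 1%. Yeasts were kept on modified Sabouraud dextrose agar or potato dextrose agar slants, and filamentous fungi on potato dextrose agar.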
(In general: Dilution methods test growth across graded concentrations, often in twofold steps.)

For a further assay, the system named is Candida parapsilosis. Put plainly: Antifungal activity against Candida parapsilosis ATCC 22019 after 48 to 96 hrs by broth microdilution method. Type of assay: functional. The note with it: Lodderomyces parapsilosis. The procedure, abridged: as §1
A further assay concerns Nakaseomyces glabratus. Put plainly: Antifungal activity against Candida glabrata ATCC 90030 after 48 to 96 hrs by broth microdilution method. The format is functional. The procedure, abridged:
as §1

For another assay, the system named is Pichia kudriavzevii. Put plainly: Antifungal activity against Candida krusei ATCC 6258 after 48 to 96 hrs by broth microdilution method. Type of assay: functional. The procedure, abridged:
as §1

The subject of a further assay is Cryptococcus neoformans. The experiment in a line: Antifungal activity against Cryptococcus neoformans ATCC 90112 after 48 to 96 hrs by broth microdilution method. The format is functional. The procedure, abridged:
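Broth microdilution followed NCCLS with slight modification, giving MIC. Yeasts were kept on modified Sabouraud dextrose agar or potato dextrose agar slants, and filamentous fungi on potato dextrose agar.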

For assay [2], the system named is Aspergillus fumigatus. The experiment in a line: Antifungal activity against Aspergillus fumigatus IFM 41374 after 48 to 96 hrs by broth microdilution method. Type of assay: functional. The procedure, abridged:
as §1

For assay [3], the system named is Aspergillus fumigatus. The experiment in a line: Antifungal activity against Aspergillus fumigatus IFM 41236 after 48 to 96 hrs by broth microdilution method. Type of assay: functional. The method in brief: as §1
The test system of the next assay is Aspergillus nidulans. The experiment in a line: Antifungal activity against Aspergillus nidulans IFM 5396 after 48 to 96 hrs by broth microdilution method. The format is functional. The method in brief: as §1
Assay [4] has as its system Candida albicans. The experiment in a line: Antifungal activity against Candida albicans ATCC 90028 after 48 hrs by disk diffusion assay. The format is functional. The method in brief:
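Pure compounds were dissolved in MeOH at 10 mg/mL, about 0.4 mg absorbed per 8 mm paper disk, then air-dried. Plates of Yeast Morphology Agar were incubated 48 h at 30 °C, and the diameter of the inhibition zone was measured.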
(In general: Agar diffusion results depend on both activity and mobility in agar.)

For assay [5], the system named is Candida albicans. The experiment in a line: microbe, parasite or virus in culture. The note with it: ATCC 90028, 48 h, read-out: IZ.
Assay [6] concerns Candida albicans. The experiment in a line: Antifungal activity against Candida albicans ATCC 90028 at 100 ug/mL after 48 hrs by disk diffusion assay. The format is functional. As to conditions: ATCC 90028, 48 h, read-out: IZ. The procedure, abridged:
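The 8 mm paper disk was dipped in the solution and air-dried. C. albicans ATCC 90028, preincubated in YPD broth, was the inoculum on Yeast Morphology Agar, incubated 48 h at 30 °C. Read-out was the diameter of the inhibition zone.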

Take `Clc1ccc(COC(Cn2ccnc2)c2ccc(Cl)cc2Cl)c(Cl)c1` (stereo not drawn) [MICONAZOLE]: the MIC stood at 1 µg/mL (≈ 2.4 µM) in the assay on Candida albicans [1]; 0.5 µg/mL (≈ 1.2 µM) in the assay on Candida parapsilosis; 0.5 µg/mL (≈ 1.2 µM) with Nakaseomyces glabratus; 1 µg/mL (≈ 2.4 µM) against Pichia kudriavzevii; 0.064 µg/mL (≈ 0.154 µM) with Cryptococcus neoformans; 0.5 µg/mL (≈ 1.2 µM) against Aspergillus fumigatus [2]. Further, the MIC against Aspergillus fumigatus [3] was 0.5 µg/mL (≈ 1.2 µM); in the assay on Aspergillus nidulans it was 0.25 µg/mL (≈ 0.601 µM). Moreover, in the assay with Candida albicans [4], the “inhibition zone (IZ)” value was determined as 14 mm. In addition, in the assay with Candida albicans [5], the zone of inhibition at 10 µg/mL was 15 mm.

As for `CC(C)=CCc1c(O)cc2c(c1O)C(=O)CC(c1ccc(O)cc1O)O2` (stereo not drawn) [CUDRAFLAVANONE B], the MIC against Candida albicans [1] is 64 µg/mL (≈ 180 µM); with Candida parapsilosis, 128 µg/mL (≈ 359 µM); in the assay on Nakaseomyces glabratus, 128 µg/mL (≈ 359 µM); against Pichia kudriavzevii it was 64 µg/mL (≈ 180 µM); against Cryptococcus neoformans, 32 µg/mL (≈ 89.8 µM); against Aspergillus fumigatus [2], 64 µg/mL (≈ 180 µM). Moreover, the MIC in the assay on Aspergillus fumigatus [3] and against Aspergillus nidulans was 64 µg/mL (≈ 180 µM) throughout. Besides, in the assay with Candida albicans [4], the “inhibition zone (IZ)” value was found to be 9 mm.

Regarding `COc1cc(-c2coc3cc(O)cc(O)c3c2=O)ccc1O` [3'-O-METHYLOROBOL], the minimal inhibitory concentration (MIC) against Candida albicans [1], in the assay with Candida parapsilosis, against Nakaseomyces glabratus, in the assay on Pichia kudriavzevii, against Cryptococcus neoformans and with Aspergillus fumigatus [2] was over 128 µg/mL in each case. For the same compound, the MIC with Aspergillus fumigatus [3] and in the assay with Aspergillus nidulans was over 128 µg/mL throughout.

`CC1(C)C=Cc2c(cc3oc4c(O)cccc4c(=O)c3c2O)O1`: the MIC with Candida albicans [1] was over 128 µg/mL; in the assay on Candida parapsilosis, over 128 µg/mL; in the assay on Nakaseomyces glabratus, over 128 µg/mL; against Pichia kudriavzevii, over 128 µg/mL; in the assay on Cryptococcus neoformans it was 32 µg/mL (≈ 103 µM); against Aspergillus fumigatus [2], over 128 µg/mL. Besides, the MIC against Aspergillus fumigatus [3] and in the assay on Aspergillus nidulans was over 128 µg/mL each time.

On to `CC(C)=CCc1c(O)cc2oc3ccc(O)cc3c(=O)c2c1O`, for which the MIC was over 128 µg/mL in the assay on Candida albicans [1]; over 128 µg/mL in the assay with Candida parapsilosis; over 128 µg/mL in the assay on Nakaseomyces glabratus; over 128 µg/mL in the assay with Pichia kudriavzevii; 128 µg/mL (≈ 410 µM) with Cryptococcus neoformans; over 128 µg/mL with Aspergillus fumigatus [2]. In addition, the MIC in the assay with Aspergillus fumigatus [3] and in the assay with Aspergillus nidulans was over 128 µg/mL throughout. Also, the “inhibition zone (IZ)” value in the assay with Candida albicans [4] is given as 9 mm.

`CC(C)=CCc1c(O)cc(O)c2c1OC(c1ccc(O)cc1)CC2=O` (stereo not drawn) [SOPHORAFLAVANONE B]: the MIC was 64 µg/mL (≈ 188 µM) in the assay on Candida albicans [1]; over 128 µg/mL in the assay on Candida parapsilosis; over 128 µg/mL against Nakaseomyces glabratus; 64 µg/mL (≈ 188 µM) against Pichia kudriavzevii; 64 µg/mL (≈ 188 µM) in the assay with Cryptococcus neoformans; over 128 µg/mL with Aspergillus fumigatus [2]. The MIC with Aspergillus fumigatus [3] stood at 16 µg/mL (≈ 47 µM); with Aspergillus nidulans, 128 µg/mL (≈ 376 µM).

`COc1cc(O)c(C(=O)c2cccc(O)c2CC=C(C)C)c(O)c1` [CUDRANONE]: the MIC with Candida albicans [1] is over 128 µg/mL; with Candida parapsilosis it was over 128 µg/mL; against Nakaseomyces glabratus it was over 128 µg/mL; in the assay with Pichia kudriavzevii it was over 128 µg/mL; against Cryptococcus neoformans, over 128 µg/mL; against Aspergillus fumigatus [2] it was 32 µg/mL (≈ 97.5 µM). Further, the MIC in the assay on Aspergillus fumigatus [3] and in the assay on Aspergillus nidulans was 16 µg/mL (≈ 48.7 µM) each time. In the assay with Candida albicans [4], the “inhibition zone (IZ)” value is 9 mm.

For the compound `C[C@@H]1[C@H](O)[C@@H](C)/C=C/C=C/C=C/C=C/C=C/C=C/C=C/[C@H](O[C@@H]2O[C@H](C)[C@@H](O)[C@H](N)[C@@H]2O)C[C@@H]2O[C@](O)(C[C@@H](O)C[C@@H](O)[C@H](O)CC[C@@H](O)C[C@@H](O)CC(=O)O[C@H]1C)C[C@H](O)[C@H]2C(=O)O` [AMPHOTERICIN B], the MIC came out at 2 µg/mL (≈ 2.16 µM) against Candida albicans [1]; 2 µg/mL (≈ 2.16 µM) against Candida parapsilosis; 1 µg/mL (≈ 1.08 µM) against Nakaseomyces glabratus; 2 µg/mL (≈ 2.16 µM) with Pichia kudriavzevii; 1 µg/mL (≈ 1.08 µM) against Aspergillus fumigatus [2]; 1 µg/mL (≈ 1.08 µM) with Aspergillus fumigatus [3]. Moreover, inhibition of growth in the assay with Aspergillus nidulans (MIC) required 2 µg/mL (≈ 2.16 µM). Further, in the assay with Candida albicans [4], the “inhibition zone (IZ)” value turned out to be 22 mm. The zone of inhibition at 100 µg/mL in the assay on Candida albicans [6] stood at 18 mm.

In the case of `C=CC(C)(C)c1c(O)cc2oc3c(O)c(O)ccc3c(=O)c2c1O` [CUDRAXANTHONE S], the MIC against Candida albicans [1] is 16 µg/mL (≈ 48.7 µM); against Candida parapsilosis, over 128 µg/mL; in the assay on Nakaseomyces glabratus, 4 µg/mL (≈ 12.2 µM); with Pichia kudriavzevii it was over 128 µg/mL; against Cryptococcus neoformans it was 2 µg/mL (≈ 6.09 µM); in the assay on Aspergillus fumigatus [2], 4 µg/mL (≈ 12.2 µM). The MIC with Aspergillus fumigatus [3] and with Aspergillus nidulans was 4 µg/mL (≈ 12.2 µM) in each case. For the same compound, the “inhibition zone (IZ)” value with Candida albicans [4] is given as 9 mm.

Regarding `CC(C)=CCc1c(O)cccc1C(=O)c1c(O)cc(O)c(CC=C(C)C)c1O` [CUDRAPHENONE D], the MIC in the assay with Candida albicans [1] came to 16 µg/mL (≈ 41.8 µM); with Candida parapsilosis, 64 µg/mL (≈ 167 µM); in the assay on Nakaseomyces glabratus, 32 µg/mL (≈ 83.7 µM); against Pichia kudriavzevii, 8 µg/mL (≈ 20.9 µM); against Cryptococcus neoformans, 2 µg/mL (≈ 5.23 µM); against Aspergillus fumigatus [2] it was 8 µg/mL (≈ 20.9 µM). Also, the MIC in the assay on Aspergillus fumigatus [3] came out at 4 µg/mL (≈ 10.5 µM); against Aspergillus nidulans, 16 µg/mL (≈ 41.8 µM). The “inhibition zone (IZ)” value with Candida albicans [4] was 11 mm.

On to `CC(C)=CCc1cc(C(=O)c2cccc(O)c2CC=C(C)C)c(O)cc1O` [CUDRAPHENONE B], for which the MIC with Candida albicans [1] is 16 µg/mL (≈ 43.7 µM); against Candida parapsilosis, over 128 µg/mL; with Nakaseomyces glabratus it was 16 µg/mL (≈ 43.7 µM); against Pichia kudriavzevii, 16 µg/mL (≈ 43.7 µM); against Cryptococcus neoformans, 4 µg/mL (≈ 10.9 µM); against Aspergillus fumigatus [2], 8 µg/mL (≈ 21.8 µM). In addition, the results for the MIC against Aspergillus fumigatus [3] and in the assay on Aspergillus nidulans were 4 µg/mL (≈ 10.9 µM) and 8 µg/mL (≈ 21.8 µM), respectively.

Take `CC(C)=CCc1c(O)cccc1C(=O)c1c(O)cc(O)c2c1OC(C)(C)C=C2` [CUDRAPHENONE C]: the MIC in the assay on Candida albicans [1] was 64 µg/mL (≈ 168 µM); in the assay on Candida parapsilosis it was over 128 µg/mL; against Nakaseomyces glabratus it was over 128 µg/mL; against Pichia kudriavzevii, 64 µg/mL (≈ 168 µM); in the assay on Cryptococcus neoformans, 16 µg/mL (≈ 42.1 µM); against Aspergillus fumigatus [2] it was 16 µg/mL (≈ 42.1 µM). Besides, the MIC came to 8 µg/mL (≈ 21 µM) against Aspergillus fumigatus [3] and 32 µg/mL (≈ 84.1 µM) in the assay on Aspergillus nidulans. Moreover, the “inhibition zone (IZ)” value in the assay with Candida albicans [4] came out at 10 mm.

With `CC(C)=CCc1c(O)cc2occ(-c3ccc(O)cc3)c(=O)c2c1O` [WIGHTEONE], the MIC was 16 µg/mL (≈ 47.3 µM) against Candida albicans [1]; over 128 µg/mL against Candida parapsilosis; over 128 µg/mL in the assay with Nakaseomyces glabratus; over 128 µg/mL in the assay with Pichia kudriavzevii; 4 µg/mL (≈ 11.8 µM) against Cryptococcus neoformans; 4 µg/mL (≈ 11.8 µM) in the assay with Aspergillus fumigatus [2]. Moreover, the MIC in the assay on Aspergillus fumigatus [3] and in the assay on Aspergillus nidulans was 2 µg/mL (≈ 5.91 µM) in each case. Also, in the assay with Candida albicans [4], the “inhibition zone (IZ)” value is given as 11 mm.

Consider `CC1Oc2cc3oc4c(O)c(O)ccc4c(=O)c3c(O)c2C1(C)C` (stereo not drawn) [TOXYLOXANTHONE C], for which the MIC was over 128 µg/mL in the assay on Candida albicans [1]; over 128 µg/mL in the assay on Candida parapsilosis; 8 µg/mL (≈ 24.4 µM) in the assay with Nakaseomyces glabratus; over 128 µg/mL with Pichia kudriavzevii; 8 µg/mL (≈ 24.4 µM) in the assay on Cryptococcus neoformans; 8 µg/mL (≈ 24.4 µM) in the assay with Aspergillus fumigatus [2]. Moreover, the MIC against Aspergillus fumigatus [3] and with Aspergillus nidulans was 8 µg/mL (≈ 24.4 µM) each time. In addition, the “inhibition zone (IZ)” value in the assay on Candida albicans [4] was 9 mm.

The values above are taken from ChEMBL document CHEMBL1146579, “Antifungal agents from the roots of Cudrania cochinchinensis against Candida, Cryptococcus, and Aspergillus species” (2003).
